CHO parental Ca – ATP-evoked calcium signal inhibitors, parental CHO, primary screen, counter-screen for OX1R antagonist project, cell-based, fluorescence, Fluo-8 calcium dye. parental CHO-K1, ATP-induced calcium, Fluo-8 fluorescence. hit rate 0.63% among 330,000. inhibition, % at 5.6 µM;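 active means inhibition above that plate's mean sample inhibition plus 3 SD, cut at about 26% in these data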;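 further: 0% = ATP-challenged DMSO wells and 100% = DMSO wells without ATP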
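Measured by: calcium-sensitive Fluo-8 fluorescence / Test system: CHO parental line / Controls: ATP-challenged DMSO wells low, unchallenged DMSO wells high / Measure: % inhibition / Compound: single nominal dose of 5.6 µM per compound / Replicates: single well per compound, no replicates / Reagent: ATP as calcium-mobilizing challenge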
TRPML3 agonist – human TRPML3 channel agonists, primary screen, cell-based, HEK293 TRPML3-YFP, Fluo-8 calcium fluorescence, 3 µM. Mucolipin-3 (Homo sapiens), Q8TDD5. 100% = the carbachol control signal. activation, % at 3 µM. hit rate 0.29% among 220,000. AID 1448, 2008;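 active means activation above its plate's cutoff, the mean activation of the plate's test wells plus 3 SD, cut at about 12% in these data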;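 further: 0% = DMSO only wells and 100% = carbachol wells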
Target sequence (Q8TDD5 whole entry, looked up): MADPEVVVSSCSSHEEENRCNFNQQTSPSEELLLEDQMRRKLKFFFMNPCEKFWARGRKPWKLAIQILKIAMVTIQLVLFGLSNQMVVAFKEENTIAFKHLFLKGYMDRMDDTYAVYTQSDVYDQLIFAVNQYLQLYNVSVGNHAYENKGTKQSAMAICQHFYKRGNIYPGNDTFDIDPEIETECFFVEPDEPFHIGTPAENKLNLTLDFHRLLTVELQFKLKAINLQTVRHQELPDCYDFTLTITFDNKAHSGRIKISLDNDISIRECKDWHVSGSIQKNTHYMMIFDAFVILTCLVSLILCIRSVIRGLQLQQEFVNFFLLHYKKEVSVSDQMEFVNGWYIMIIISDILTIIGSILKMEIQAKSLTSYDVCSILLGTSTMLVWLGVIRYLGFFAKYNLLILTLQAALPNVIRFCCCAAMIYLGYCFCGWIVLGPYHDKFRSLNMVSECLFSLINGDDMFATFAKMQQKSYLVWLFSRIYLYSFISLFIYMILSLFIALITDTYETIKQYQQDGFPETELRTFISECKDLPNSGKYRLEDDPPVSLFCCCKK
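system = HEK293 cells stably carrying human TRPML3-YFP | doses = one concentration, 3 µM nominal, 0.3% DMSO | timing = dye loading 1 h 37 °C then 30 min ambient, 125 s read | detection = Fluo-8 calcium dye fluorescence, ex 470-495, em 515-575 nm | benchmarks = high control carbachol 87 µM, low control DMSO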
OX1R antag-1 – antagonists of human orexin 1 receptor (OX1R). Orexin/Hypocretin receptor type 1 (Homo sapiens), O43613. OX1R-expressing cells, FRET antagonist read-out. inhibition, % at 6.6 µM. hit rate 1.8% among 330,000. AID 485270, 2010; in the data active means inhibition mostly above about 38%, no sharp cut-off; inactive means mostly below about 40%;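 further: 0% = agonist challenge alone and 100% = reference antagonist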
GPR7 antag – GPR7 receptor antagonists, primary screen, cell-based, fluorescence, single concentration; Neuropeptides B/W receptor type 1 (Homo sapiens), P48145; GPR7-expressing cells, fluorescence antagonist assay; inhibition, % at 4.4 µM; hit rate 1.1% among 290,000; AID 1861, 2009; in the data active means inhibition above about 16%, passing the limit was not always enough;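 further: cells stimulated with the agonist NPW; 0% = agonist with vehicle and 100% = vehicle without agonist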
zfTRPN1 agonist – zebrafish TRPN1 channel agonists, primary screen, cell-based, HEK293, calcium fluorescence; AID 1424, 2008; hit rate 0.18% among 220,000; HEK293 zebrafish TRPN1-YFP, Fluo-8 calcium fluorescence; 100% = response to 87 µM carbachol; transient receptor potential cation channel N1 (TRPN1/NompC), Danio rerio; activation, % at 3 µM;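 active means activation above its plate's cutoff, the mean activation of test wells on that plate plus 3 SD, cut at about 19% in these data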;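 further: 0% = DMSO alone and 100% = 87 µM carbachol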
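Material: zebrafish TRPN1-YFP in HEK293 cells; Doses: single test compound dose, 3 µM nominal, 0.3% DMSO; Timing: dye loading 1 h at 37 °C, then 30 min room temperature; Technique: intracellular calcium fluorescence with Fluo-8; Benchmarks: high carbachol 87 µM, low DMSO alone.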
OX1R antag-2 – OX1R (HCRTR1) antagonists, primary screen, fluorescence, CHO/OX1R cells, Fluo-8 calcium, orexin A; Orexin/Hypocretin receptor type 1 (Homo sapiens), O43613; Fluo-8 calcium fluorescence; inhibition, % at 5 µM; hit rate 0.43% among 330,000;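 active means inhibition above its plate's threshold, mean inhibition of all tested compounds on the plate plus 3 SD, cut at about 37% in these data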;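 further: 0% = orexin A challenge wells and 100% = SB-334867-A antagonist wells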
OX1R Ca confirm – OX1R (HCRTR1) antagonists, confirmation, fluorescence, CHO/OX1R cells, Fluo-8 calcium, orexin A | orexin A calcium Fluo-8 fluorescence | AID 492963, 2010 | inhibition, % at 5 µM | hit rate 38% among 1,100 | shares compounds with OX1R antag-2; in the data active means inhibition above about 29%;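 further: 0% = agonist challenge alone and 100% = reference antagonist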
CHO Ca triplic – ATP-evoked calcium inhibition in parental CHO, counter-screen for OX1R antagonist project, cell-based, fluorescence, CHO-K1, triplicate; hit rate 9.3% among 1,100; ATP-induced calcium, Fluo-8 fluorescence; shares compounds with OX1R antag-2; inhibition, % at 5.6 µM;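 active means inhibition above a per-plate limit, the mean inhibition of that plate's test compounds plus 3 SD, cut at about 25% in these data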;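 further: 0% = ATP challenge with DMSO and 100% = DMSO without ATP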
OX1R HTRF confirm – OX1R (HCRTR1) antagonists, confirmation, cell-based, HTRF | shares compounds with OX1R antag-1 | OX1R-expressing cells, HTRF antagonist assay | inhibition, % at 6.6 µM | hit rate 49% among 1,800; in the data active means inhibition above about 55%;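 further: CHO cells expressing OX1R stimulated with orexin A at about EC80; 0% = agonist challenge alone and 100% = reference antagonist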
CHO-K1 HTRF cnt – signal inhibition in parental CHO-K1 cells, counter-screen for OX1R antagonist project, cell-based, HTRF | hit rate 48% among 1,800 | shares compounds with OX1R antag-1 | inhibition, % at 6.6 µM | HTRF counterscreen; in the data active means inhibition above about 17%;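 further: 0% = agonist challenge with vehicle and 100% = vehicle alone without agonist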
* = called active by the depositor; · = no result shown. Rows were chosen to be rich in hits. Some 3.2% of all compounds tested hit in one or more screens of this group.

SMILES	CHO parental Ca	TRPML3 agonist	OX1R antag-1	GPR7 antag	zfTRPN1 agonist	OX1R antag-2	OX1R Ca confirm	CHO Ca triplic	OX1R HTRF confirm	CHO-K1 HTRF cnt
CCOc1cccc(-c2c(C(=O)N/N=C/c3ccc(C)s3)nnn2-c2nonc2N)c1	-3	·	12	-14	·	-9	·	·	·	·
COc1cccc(C(=O)NCC(=O)N2CCC3(CC2)NCCc2[nH]cnc23)c1OC	0	·	0	-3	·	-10	·	·	·	·
Cc1ccc(-c2nc3ccccc3[nH]2)cc1NC(=O)c1sc2cc(Cl)ccc2c1Cl	-14	1	77*	12	1	44*	47*	-11	66*	11
COc1ccccc1CNS(=O)(=O)c1ccc2c(c1)CC(C)N2C(=O)C1CCC1 (stereo unspecified)	15	·	60*	9	·	55*	30*	16	68*	-9
Cc1cc(OCC(=O)Nc2cccc(S(=O)(=O)N3CCCCC3)c2)ccc1Cl	3	·	6	·	·	36	16	14	·	·
CCc1ccc(C2CC(c3ccccc3)Nc3nc(N)nn32)cc1 (stereo unspecified)	-11	1	11	-1	0	-4	·	·	·	·
Cc1nc2cc(NC(=O)COc3ccccc3C#N)ccc2n1-c1ccccc1	3	1	122*	10	1	102*	83*	-4	92*	11
Cn1c2ccc(Cl)cc2c2nc3ccccc3nc21	-14	0	91*	-11	0	31	40*	-9	92*	-1
Cc1cccc(NC(=O)c2ccc(Cn3cc(C(F)(F)F)ccc3=O)cc2)c1	-10	0	14	-5	-1	-8	·	·	·	·
CC(NS(=O)(=O)c1ccc(OCC(=O)Nc2cccc([N+](=O)[O-])c2)cc1)c1ccccc1 (stereo unspecified)	46	1	66*	2	1	54*	60*	18	69*	8
Cc1cc2nc3c(=O)[nH]c(=S)[nH]c3nc2cc1NC(=O)C(F)(F)F	20	·	49*	-1	·	29	7	4	47	88*
CN(C)c1ccc(/C=C/c2ccc3ccccc3n2)cc1	14	9	75*	6	10	62*	52*	15	80*	8
CCCN(CC(=O)Nc1ccccc1OC)C(=O)CSc1ccc(Br)cc1C	-24	·	58*	·	·	54*	22	-11	73*	4
CCC(=O)Nc1c2c(nn1-c1ccc(F)cc1)CS(=O)(=O)C2	-1	·	10	7	·	8	·	·	·	·
CC(=O)Nc1ccc(S(=O)(=O)N(Cc2ccccc2)c2ccccc2F)cc1	-15	0	63*	-4	-1	38	34*	-3	56*	-5
CCC(CC)C(=O)Nc1ccc(Cl)c(Cl)c1	7	0	66	-16	-2	19	·	·	·	·
O=C(CSc1cn[nH]n1)Nc1cccc(C(F)(F)F)c1	1	·	12	-3	·	-8	·	·	·	·
NC(=O)C1CN(C(=O)c2cccc(S(=O)(=O)N3CCc4ccccc43)c2)c2ccccc2O1 (stereo unspecified)	-12	·	69*	·	·	52*	37*	-16	67*	-3
Cc1cc(N/N=C/c2ccccc2O)nc(-c2ccccc2O)n1	25	0	90*	2	0	54*	9	1	22	5
CCOC(=O)c1ccc(Nc2cnc3ccccc3n2)cc1	-7	1	62*	-13	1	46*	23	-5	50	0
Cc1cc(O)cc2c(=O)c3ccccc3sc12	14	1	86*	-7	0	52*	56*	-1	92*	6
COc1cc(/C=N/NC(=O)c2cc(-c3cccc(Br)c3)nc3ccccc23)cc(OC)c1O	-14	·	67*	·	·	37	29*	-10	78*	3
O=[N+]([O-])c1cccc(S(=O)(=O)NCC2CCCO2)c1 (stereo unspecified)	-8	1	58	-9	1	-1	·	·	·	·
COc1ccc(C2C3=C(CC(c4ccco4)CC3=O)Nc3ccccc3N2C(C)=O)cc1 (stereo unspecified)	-20	0	10	1	-1	-15	·	·	·	·
O=C(C1CCCN(S(=O)(=O)c2cccc3nsnc23)C1)N1CCc2ccccc21 (stereo unspecified)	5	1	103*	-12	3	27	-7	-13	25	10
SMILES	CHO parental Ca	TRPML3 agonist	OX1R antag-1	GPR7 antag	zfTRPN1 agonist	OX1R antag-2	OX1R Ca confirm	CHO Ca triplic	OX1R HTRF confirm	CHO-K1 HTRF cnt
CSC1=NSC2=NC(=O)/C(=C/c3coc4ccccc4c3=O)C(=N)N12	47	10	78*	7	36*	66*	27	15	39	-7
CC(=O)c1c(N2CCN(C)CC2)nc(=S)n(-c2cc(C)ccc2C)c1C	-9	0	11	-7	1	-12	·	·	·	·
CCOc1ccccc1C(=O)Nc1ccc(C(=O)c2ccccc2)cc1	-21	·	55*	-5	·	17	20	3	67*	18*
COc1ccc2[nH]cc(/C=C/C(=O)c3ccccc3)c2c1	-28	1	59*	-2	1	34	17	-4	41	10
N#Cc1ccc(C(=O)NCC2CCCCC2)cc1	-2	·	-11	-8	·	-11	·	·	·	·
Cc1ccn2cc(C(=O)Nc3ccc4c(c3)OCCO4)nc2c1	-24	0	88*	-12	2	40	10	-1	74*	9
O=C(CSc1nnc(Cn2nnc3ccccc32)o1)N(Cc1ccc(F)cc1)c1ccccc1	10	0	78*	20	4	79*	51*	61*	70*	3

Screens: PubChem, The Scripps Research Institute Molecular Screening Center
